Results from ChEMBL document CHEMBL1131249, “Antimalarial cyclic peroxy ketals” (J Med Chem, 1998).

These compounds were tested on Plasmodium falciparum (assay: In vitro antimalarial activity against Plasmodium falciparum.).
Format: functional, organism-based
Summary of the method: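 Method follows earlier published work. Each compound tested in quadruplicate. IC50 derived from fitted concentration–response curves. Artemisinin run as a concurrent control, with n = 20 for the control.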
Compound `COC1(c2ccc(S(C)(=O)=O)cc2)C=CC2(CCCCCC2)OO1` (configuration not stated) has an IC50 of 31 nM. For `COc1ccc(C2(OC)C=CC3(CCC3)OO2)cc1` (configuration not stated), the IC50 was 160 nM. In the case of `COC1(c2ccc(S(C)(=O)=O)cc2)C=CC2(CCCCC2)OO1` (configuration not stated), the IC50 is reported as 56 nM. `COC1(c2ccc(OC(F)(F)F)cc2)C=CC2(CCCCCC2)OO1` (configuration not stated) gave an IC50 of 61 nM. `COC1(c2ccccc2)C=CC2(CCCCCC2)OO1` (configuration not stated) gave an IC50 of 220 nM. Work on `COC1(c2ccc(F)cc2)C=CC2(CCCCCC2)OO1` (configuration not stated) yielded an IC50 of 85 nM. Work on `CCc1ccc(C2(OC)C=CC3(CCCCCC3)OO2)cc1` (configuration not stated) yielded an IC50 of 180 nM. `COC1(c2ccccc2)C=CC2(CCCC2)OO1` (configuration not stated) gave an IC50 of 190 nM. In the case of `COC1(c2ccc([N+](=O)[O-])cc2)C=CC2(CCCCC2)OO1` (configuration not stated), the IC50 is reported as 46 nM. `COc1ccc(C2(OC)C=CC3(CCCCCC3)OO2)cc1` (configuration not stated) gave an IC50 of 210 nM. With `COC1(c2ccc(SC)cc2)C=CC2(CCCCC2)OO1` (configuration not stated) the IC50 was 160 nM. With `COC1(c2ccccc2)C=CC2(CCCCC2)OO1` (configuration not stated) the IC50 was 280 nM. Compound `CC(C)OC1(c2ccc(Cl)cc2)C=CC2(CCCCCC2)OO1` (configuration not stated) has an IC50 of 1100 nM. For `COC1(c2ccc(Cl)cc2)C=CC2(CCCCC2)OO1` (configuration not stated), the IC50 was 100 nM. For `CC1(C)C=CC(O)(c2ccccc2)OO1` (configuration not stated), the IC50 was > 2500 nM. With `COC1(c2ccc(Cl)cc2)C=CC2(CCCCCC2)OO1` (configuration not stated) the IC50 was 58 nM. With `COC1(c2ccc(SC)cc2)C=CC2(CCCCCC2)OO1` (configuration not stated) the IC50 was 78 nM. `COC1(c2ccc(F)cc2)C=CC2(CCCCC2)OO1` (configuration not stated) showed an IC50 of 200 nM. `COc1ccc(C2(OC)C=CC3(CCCCC3)OO2)cc1` (configuration not stated) was tested, and the IC50 was 180 nM. `COc1cc(C2(OC)C=CC3(CCCCCC3)OO2)cc(OC)c1OC` (configuration not stated) gave an IC50 of 120 nM. `COC1(c2ccccc2)C=CC(C)(C)OO1` (configuration not stated) showed an IC50 of 1100 nM. With `C[C@@H]1CC[C@H]2[C@@H](C)C(=O)O[C@@H]3O[C@@]4(C)CC[C@@H]1[C@]32OO4` [ARTEMISININ] the IC50 was 8.4 nM.
